Assay results as given in ChEMBL document CHEMBL4270574, “Methotrexate prodrugs sensitive to reactive oxygen species for the improved treatment of rheumatoid arthritis” (Eur J Med Chem, 2018).
Converted amounts (≈) assume the structure as drawn. Blank lines part the entries; values can stand above or below the compound they belong to. The source made the active and inactive calls. No cut-off for these calls is given here.

Tests used:
Mus musculus [1] = test: Anti-arthritic activity in DBA/1J mouse model of collagen-induced arthritis inflammation assessed as reduction in fore limb swelling at 7 mg/kg, ip administered daily for 14 days starting from day 27 post disease onset and measured 3 times per week from day 18 to 40 […]; type: functional, organism-based
Procedure, shortened: (§1)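 Male DBA/1J mice (8–9 weeks) were immunized intradermally near the tail base with 100 µg chicken type II collagen in CFA on day -1, with a 50 µg boost on day 21. From day 27 they received daily i.p. dosing in 2% DMSO/PBS for 14 days (n = 8/group). Blinded scoring ran three times weekly, day 18–40, at 0–15 per limb (maximum 60). Mice scoring above 45 were removed. Results are mean ± SEM, tested by one-tailed Mann–Whitney.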

[2] = Chemical stability in 20% DMSO/PBS at 100 uM at 37 degC after 60 mins in absence of H2O2 by RP-UPLC-MS analysis; type: physicochemical; conditions: buffer, 1 h
Procedure, shortened: (§2)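 Prodrug at 100 µM in 20% DMSO/PBS (pH 7.4) with diclofenac internal standard was incubated at 37 °C with shaking, with H2O2 at 0.25–10 mM or PBS only (stability control). Samples were taken from 5 min to 24 h. Percent remaining compound and MTX formation were read by RP-UPLC at 306 nm. Runs were in triplicate and t1/2 is given ± SD.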

Mus musculus [3] = test: Toxicity in DBA/1J mouse model of collagen-induced arthritis inflammation assessed as reduction in body weight at 7 mg/kg, ip administered daily for 14 days starting from day 27 post disease onset; type: organism-based; conditions: in vivo, 336 h
[4] = Chemical stability in 20% DMSO/PBS at 100 uM at 37 degC after 60 mins in presence of 10 mM H2O2 by RP-UPLC-MS analysis; type: physicochemical; conditions: buffer, 1 h; procedure, shortened: as §2
[5] = Thermodynamic solubility in pH 7.4 PBS buffer at 2 mg sonicated for 10 mins followed by incubation at 20 degC for 15 hrs by RP-UPLC-MS analysis; type: physicochemical; conditions: read-out: Therm_solubility
Procedure, shortened: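 Solid (2 mg) in 1 mL PBS (pH 7.4) was sonicated, shaken for 15 h at 20 °C and centrifuged. The supernatant was diluted 1:5 in DMF and quantified by RP-UPLC-MS against a 25–125 µg/mL calibration curve. Results are at least three measurements ± SD.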

[6] = Apparent intrinsic clearance in human liver microsomes at 37 degC at pH 7.4 by RP-UPLC-MS analysis; type: ADME, microsome; conditions: read-out: CLH(app)
Procedure, shortened: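 Pooled human liver microsomes in PBS were preincubated for 10 min at 37 °C. Compound was added from a 10 mM DMSO stock, then NADPH from a 30 mM stock, with a no-NADPH control. Aliquots taken at 0–40 min were quenched in ice-cold MeCN, centrifuged and analyzed by UPLC-MS. CL'int was derived from the in vitro t1/2 scaled by 45 mg microsomes/g liver and 20 g liver/kg body weight.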

Mus musculus [7] = test: Toxicity in DBA/1J mouse model of collagen-induced arthritis inflammation assessed as reduction in body weight at 8.3 mg/kg, ip administered daily for 14 days starting from day 27 post disease onset; type: organism-based; conditions: in vivo, 336 h
[8] = Half life in human plasma at 37 degC at pH 7.4 by RP-UPLC-MS analysis; type: ADME, cell-free
Procedure, shortened: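 Reconstituted freeze-dried human plasma was diluted 1:1 with PBS (pH 7.4) and preincubated for 10 min at 37 °C. Compound was added from a 1 mg/mL DMSO stock and incubated at 37 °C. Samples at 0, 0.5, 1, 2, 4 and 8 h were quenched in ice-cold MeCN, centrifuged, and the supernatant analyzed by RP-UPLC-MS. t1/2 is from triplicates ± SD.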

Mus musculus [9] = test: Anti-arthritic activity in DBA/1J mouse model of collagen-induced arthritis inflammation assessed as reduction in fore limb swelling at 8.3 mg/kg, ip administered daily for 14 days starting from day 27 post disease onset and measured 3 times per week from day 18 to 40 […]; type: functional, organism-based; procedure, shortened: as §1
[10] = Chemical stability in pH 7.4 PBS buffer after 24 hrs by RP-UPLC-MS analysis; type: physicochemical; conditions: pH 7.4, 24 h; procedure, shortened: as §2
[11] = Prodrug activation in 20% DMSO/PBS assessed as 0.5 mM H2O2-mediated methotrexate formation by measuring prodrug half life at 100 uM at 37 degC, pH 7.4 by RP-UPLC-MS analysis; type: physicochemical; conditions: buffer, pH 7.4, 100 µM; procedure, shortened: as §2
[12] = Prodrug activation in 20% DMSO/PBS assessed as 5 mM H2O2-mediated methotrexate formation by measuring prodrug half life at 100 uM at 37 degC, pH 7.4 by RP-UPLC-MS analysis; type: physicochemical; conditions: buffer, pH 7.4, 100 µM; procedure, shortened: as §2
[13] = Half life in 20% DMSO/PBS at 100 uM at 37 degC at pH 7.4 by RP-UPLC-MS analysis; type: physicochemical; procedure, shortened: as §2
[14] = Chemical stability in pH 7.4 PBS buffer by RP-UPLC-MS analysis; type: physicochemical; procedure, shortened: as §2

- Stability [2]: Stable
- Stability [4]: Stable
Structure (SMILES): CN(Cc1cnc2nc(N)nc(N)c2n1)c1ccc(C(=O)N[C@@H](CCC(=O)O)C(=O)O)cc1 [METHOTREXATE]
- Activity (Mus musculus [1]): Active
- Activity (Mus musculus [3]): Toxic

- solubility thermodynamic at 15 h [5]: 400 µg/mL (≈ 741 µM)
- CLint scaled [6]: 1.4 mL/min/kg
- half-life [8]: 7 h
- Stability [10]: Stable
- t1/2 [11]: 16.5 h
- t1/2 [12]: 1.7 h
- half-life at 100 µM [13]: 116 h
Structure (SMILES): CN(Cc1cnc2nc(N)nc(N)c2n1)c1ccc(C(=O)N[C@@H](CCC(=O)N2CCSC2=O)C(=O)O)cc1
- Activity (Mus musculus [7]): Non-Toxic
- Activity (Mus musculus [9]): Active

- Stability [14]: Unstable
Structure (SMILES): CN(Cc1cnc2nc(N)nc(N)c2n1)c1ccc(C(=O)N[C@@H](CCC(=O)O)C(=O)N2CCSC2=O)cc1
